ChEMBL document CHEMBL1811866, “Design, synthesis, and biological evaluation of abiotic, non-lactone modulators of LuxR-type quorum sensing” (Bioorg Med Chem, 2011)

Key:
Format in all cases: functional
[1] = target: T1, Transcriptional activator protein LasR (Pseudomonas aeruginosa (strain ATCC 15692 / PAO1 / 1C / PRS 101 / LMG12228)) (UniProt P25084); assay: Agonist activity at Pseudomonas aeruginosa PAO1 MW1 (pUM15) LasR assessed as activation of quorum sensing at 10 uM relative to N-(3-oxo)-dodecanoyl HL
T1 sequence (whole entry): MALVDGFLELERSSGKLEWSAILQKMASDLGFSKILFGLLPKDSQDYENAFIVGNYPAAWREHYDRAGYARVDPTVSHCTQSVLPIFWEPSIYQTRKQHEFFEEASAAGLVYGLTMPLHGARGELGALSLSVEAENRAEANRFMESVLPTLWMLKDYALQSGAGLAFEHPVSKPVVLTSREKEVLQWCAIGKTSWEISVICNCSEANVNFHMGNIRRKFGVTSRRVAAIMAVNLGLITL
Summary of the method: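 P. aeruginosa PAO1 MW1 grown overnight at 30 °C in LB/MOPS pH 7 with carbenicillin (300 µg/mL). Subcultured 1:10 at 37 °C to OD 0.25–0.30 and plated with compound only, no native ligand. Incubated with shaking at 37 °C for 8 h. OD and fluorescence then read.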

[2] = target: T2, Transcriptional activator protein LuxR (Aliivibrio fischeri) (UniProt P12746); assay: Antagonist activity at Vibrio fischeri ESI 114 (delta-LuxI) LuxR assessed as inhibition of OHHL-induced quorum sensing activation at 10 uM relative to untreated control
T2 sequence (whole entry): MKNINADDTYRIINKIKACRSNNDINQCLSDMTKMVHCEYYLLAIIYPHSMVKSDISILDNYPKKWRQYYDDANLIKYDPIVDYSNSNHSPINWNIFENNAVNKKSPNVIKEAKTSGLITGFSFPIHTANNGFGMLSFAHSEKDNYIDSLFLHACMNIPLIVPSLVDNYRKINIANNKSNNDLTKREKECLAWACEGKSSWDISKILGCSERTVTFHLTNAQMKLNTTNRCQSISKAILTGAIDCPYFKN
Summary of the method: (§1)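 LuxR reporter in V. fischeri ESI 114 (Δ-LuxI), compounds screened at 10 μM in triplicate. For inhibition, cells challenged with 2 μM OHHL. Agonism normalized to native ligand at 100 μM. Negative controls with no ligand subtracted as background.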

[3] = target: T2, Transcriptional activator protein LuxR (Aliivibrio fischeri); assay: Agonist activity at Vibrio fischeri ESI 114 (delta-LuxI) LuxR assessed as activation of quorum sensing at 10 uM relative to OHHL; summary of the method: as §1
[4] = tested on: Escherichia coli DH5[alpha]; assay: Agonist activity at Escherichia coli DH5alpha (pJN105L + pSC11) LasR assessed as activation of quorum sensing at 10 uM relative to N-(3-oxo)-dodecanoyl HL
[5] = tested on: Escherichia coli DH5[alpha]; assay: Antagonist activity at Escherichia coli DH5alpha (pJN105L + pSC11) LasR assessed as inhibition of N-(3-oxo)-dodecanoyl HL-induced quorum sensing activation at 10 uM relative to untreated control
[6] = target: T3, Transcriptional activator protein TraR (Agrobacterium tumefaciens) (UniProt P33905); assay: Agonist activity at Agrobacterium tumefaciens WCF (pCF372) TraR assessed as activation of quorum sensing at 10 uM relative to OOHL
T3 sequence (whole entry): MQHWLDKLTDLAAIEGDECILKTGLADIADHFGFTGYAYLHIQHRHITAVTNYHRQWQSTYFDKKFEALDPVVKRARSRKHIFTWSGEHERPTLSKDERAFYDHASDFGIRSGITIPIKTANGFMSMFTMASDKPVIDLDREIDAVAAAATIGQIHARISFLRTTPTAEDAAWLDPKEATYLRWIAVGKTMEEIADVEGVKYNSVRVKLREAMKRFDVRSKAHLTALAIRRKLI

[7] = target: T1, Transcriptional activator protein LasR (Pseudomonas aeruginosa (strain ATCC 15692 / PAO1 / 1C / PRS 101 / LMG12228)); assay: Antagonist activity at Pseudomonas aeruginosa PAO1 MW1 (pUM15) LasR assessed as inhibition of N-(3-oxo)-dodecanoyl HL-induced quorum sensing activation at 10 uM relative to untreated control
Summary of the method: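 P. aeruginosa PAO1 MW1 colony grown overnight at 30 °C in LB with MOPS at pH 7 plus carbenicillin (300 µg/mL). Diluted 1:10 and shaken at 37 °C to OD 0.25–0.30. OdDHL added to the subculture at 1 μM final, then plated with test compound. Plates shaken at 37 °C for 8 h, then optical density and fluorescence read.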

[8] = target: T3, Transcriptional activator protein TraR (Agrobacterium tumefaciens); assay: Antagonist activity at Agrobacterium tumefaciens WCF (pCF372) TraR assessed as inhibition of OOHL-induced quorum sensing activation at 10 uM relative to untreated control

Structure (SMILES)	Activity [1] [%]	inhibition [2] [%]	Activity [3] [%]	Activity [6] [%]	inhibition [7] [%]	inhibition [8] [%]	Activity [4] [%]	inhibition [5] [%]
O=C(Cc1ccc(-c2ccccc2)cc1)NC1CCCC1	1	17	5	–	–	–	0	4
CCOC(=O)CNC(=O)CCc1cccc(I)c1	0	89	0	–	–	–	0	38
O=C(Cc1ccc(Br)cc1)NC1CCCC1	0	35	0	–	–	–	0	11
CCOC(=O)CNC(=O)Cc1ccc(SC(F)(F)F)cc1	0	43	0	–	–	–	0	33
O=C(Cc1cccc([N+](=O)[O-])c1)NC1CCCC1	0	62	33	–	-5	–	0	29
CCOC(=O)CNC(=O)CCc1ccc(OC)cc1	0	40	0	–	-6	–	0	36
O=C(Cc1ccc(Br)cc1)Nc1ccccc1	0	1	0	–	12	–	3	20
O=C(Cc1cccc([N+](=O)[O-])c1)Nc1ccccc1	1	0	0	–	0	–	0	12
CCOC(=O)CNC(=O)Cc1cccc([N+](=O)[O-])c1	0	19	0	–	–	–	93	41
CCOC(=O)CNC(=O)Cc1ccc(Br)cc1	0	14	0	–	–	–	0	33
O=C(CCCc1c[nH]c2ccccc12)NC1CCCC1	2	25	4	–	-10	–	0	20
CCOC(=O)CNC(=O)Cc1ccccc1	0	15	0	–	-10	–	0	38
O=C(Cc1ccccc1)NC1CCCC1	0	19	0	–	1	–	0	11
COc1ccc(CC(=O)NC2CCCC2)cc1	0	18	3	–	-1	–	6	24
CCCCCCCCCC(=O)CC(=O)NC1CCCC1	54	89	4	-1	-1	-3	84	–

Now from value to compound, other results behind:

Activity [1] [%]	inhibition [2] [%]	Activity [3] [%]	Activity [6] [%]	inhibition [7] [%]	inhibition [8] [%]	Structure (SMILES)	Activity [4] [%]	inhibition [5] [%]
4	35	3	-1	-7	–	CCCCCCCCCC(=O)CC(=O)NCCC1=CCCCC1	0	10
0	14	0	–	-5	–	CCOC(=O)CNC(=O)CCc1ccc(Cl)cc1	0	38
0	2	3	-2	0	–	CCCCCCCCCC(=O)CC(=O)Nc1cc(-c2ccc(Cl)cc2)nn1C	0	0
0	7	1	0	5	-4	CCCCCCCCCC(=O)CC(=O)NCCc1ccccc1	0	-4
0	24	4	0	23	-4	CCCCCCCCCC(=O)CC(=O)N[C@@H](C)C(=O)OC	2	-4
0	–	3	-1	16	-10	CCCCCCCCCC(=O)CC(=O)NCc1cc(F)cc(F)c1	0	22
1	15	2	0	38	-8	CCCCCCCCCC(=O)CC(=O)NCc1ccc(OC)cc1	73	–
12	–	8	2	11	-3	CCCCCCCCCC(=O)CC(=O)NCC(=O)OCC	51	–
0	–	5	-1	5	–	CCCCCCCCCC(=O)CC(=O)NCc1c(F)cccc1F	1	13
0	–	2	-1	13	–	CCCCCCCCCC(=O)CC(=O)NCc1ccccc1F	0	38
1	12	2	1	29	–	CCCCCCCCCC(=O)CC(=O)Nc1ccccc1	3	54
0	-4	4	-1	26	1	CCCCCCCCCC(=O)CC(=O)NCc1ccco1	0	0
0	2	7	–	5	–	CCCCCCCCCC(=O)Nc1ccccc1	3	20
0	–	6	-1	8	-6	CCCCCCCCCC(=O)CC(=O)NCCC(c1ccccc1)c1ccccc1	0	17
0	44	2	0	17	-6	CCCCCCCCCC(=O)CC(=O)NCc1cccc([N+](=O)[O-])c1	0	41
0	–	1	0	9	-10	CCCCCCCCCC(=O)CC(=O)NCc1ccc(OC)c(OC)c1	1	13
0	–	1	0	13	–	CCCCCCCCCC(=O)CC(=O)NCc1ccc(F)cc1	0	13
